# Assay outcomes (PubChem)
# The list is not random: actives were taken first. Their share in the collection is about 1.8%.
# EBI2 block = blocks human EBI2 receptor beta-arrestin signaling | P32249 | EBI2 beta-arrestin recruitment, luminescence, 7a,25-OHC stimulated | inhibition, % at 5 µM | 360,000 tested, 0.81% active | AID 651636; in the data active means inhibition above about 38%;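 further: enzyme fragment complementation signal reports receptor beta-arrestin coupling in cells; 0% = agonist plus DMSO wells and 100% = wells without agonist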
# CCR6 antagonist = CCR6 (human) receptor antagonism | P51684 | CHO-K1 CCR6 PathHunter beta-arrestin, luminescence, CCL20-stimulated | inhibition, % at 20 µM | 340,000 tested, 0.49% active;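 active means compounds whose inhibition of the agonist-driven luminescence signal at 20 µM reaches about 50%, limit read from the data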;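 further: cells stimulated with CCL20 at 14 nM final; plate controls were DMSO with CCL20 for no effect and DMSO without agonist for full effect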
# APJ ag = agonists of human APJ apelin receptor | CHO-K1 APJ PathHunter beta-arrestin, luminescence; 0% DMSO wells, 100% apelin | P35414 | activation, % at 20 µM | 330,000 tested, 0.11% active;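 active means activation more than six SD over the plate average, tested at 20 µM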;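 further: 0% = DMSO alone and 100% = apelin-13 at 10 nM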
# Target sequence (P35414 whole entry, looked up): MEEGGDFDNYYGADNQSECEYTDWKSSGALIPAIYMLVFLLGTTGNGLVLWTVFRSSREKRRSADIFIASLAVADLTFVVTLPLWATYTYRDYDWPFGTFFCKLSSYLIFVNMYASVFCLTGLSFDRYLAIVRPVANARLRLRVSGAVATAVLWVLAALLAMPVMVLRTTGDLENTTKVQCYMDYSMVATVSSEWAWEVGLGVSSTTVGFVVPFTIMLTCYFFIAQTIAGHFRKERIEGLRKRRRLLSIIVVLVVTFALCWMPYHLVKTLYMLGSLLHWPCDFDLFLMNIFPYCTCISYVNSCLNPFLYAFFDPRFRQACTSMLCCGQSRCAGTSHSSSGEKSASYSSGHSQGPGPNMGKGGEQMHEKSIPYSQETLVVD
#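 Assay system: CHO-K1 APJ beta-arrestin complementation cell line / Compound: single test compound dose, 20 µM final, 1% DMSO / Times: overnight seeding, 90 min compound at 25 °C, 1 h detection / Technique: beta-gal luminescence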
# B2AR ag = agonists of human beta-2 adrenergic receptor inducing internalization; Am2.2-beta2AR cells, FAP receptor internalization, flow cytometry; response, % (no concentration beside the values); 340,000 tested, 0.43% active; AID 504454;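 active means response above a set limit, near 3 SD of response in nonfluorescent compounds, cut at about 42% in these data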
# APJ antag = antagonists of human APJ apelin receptor | P35414 | CHO-K1 APJ beta-arrestin complementation, luminescence | inhibition, % at 20 µM | 330,000 tested, 0.32% active;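 active means inhibition above about 40% at 20 µM, limit read from the data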;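 further: cells challenged with 10 nM apelin-13 agonist together with compound; plate controls were apelin-13 plus DMSO wells for no effect and DMSO wells lacking apelin-13 for full effect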
# CXCR6 block = blocks human CXCR6 beta-arrestin recruitment; O00574; CHO-K1 PathHunter CXCR6 beta-arrestin, luminescence; inhibition, % at 20 µM; 360,000 tested, 0.36% active; in the data active means inhibition above about 34%, passing the limit was not always enough;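 further: antagonist mode with CXCL16 agonist at 10 nM final; 0% = 10 nM CXCL16 with DMSO and 100% = unstimulated wells without agonist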
# CXCR6 antag conf = confirmation of human CXCR6 receptor antagonists; shares compounds with CXCR6 block; CHO-K1 CXCR6 PathHunter beta-arrestin, luminescence; inhibition, % at 20 µM; 700 tested, 65% active; AID 602409;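 active means mean inhibition over four retests above 40%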;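 further: receptor stimulated with 10 nM CXCL16 agonist; beta-galactosidase fragment complementation upon beta-arrestin recruitment to receptor; plate controls were CXCL16 plus DMSO for no effect and DMSO without CXCL16 for full effect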
# * marks the source's active call; other numbers are inactive results; nt = no result shown.
SMILES,EBI2 block,CCR6 antagonist,APJ ag,B2AR ag,APJ antag,CXCR6 block,CXCR6 antag conf
CCN(c1ccccc1C(=O)O)S(=O)(=O)c1ccc2[nH]c(=O)[nH]c2c1,-13.4,7.3,0.9,2.8,9.3,38.9*,1.1
NNC(=O)CC(=O)NC1(Cc2ccc(O)cc2)CCCCC1,-4.7,-0.4,1.9,0.7,-8.4,-5.2,nt
CN(c1ccccc1)c1ccc(/C=C/[N+](=O)[O-])cc1,6.6,nt,nt,87.6*,nt,71.4*,63.4*
COC(=O)c1ccccc1NC(=O)c1cc2nc(C3CC3)cc(C(F)(F)F)n2n1,32.8,5.0,-3.3,-3.2,-9.7,4.3,nt
O=C(CNS(=O)(=O)c1ccccc1)OCc1cccc([N+](=O)[O-])c1,-11.8,13.2,-2.7,4.5,6.3,12.2,nt
COCCCn1c(C)cc(C(=O)COC(=O)C23CC4CC(CC(O)(C4)C2)C3)c1C,3.2,1.6,-4.4,-3.2,-4.7,-1.9,nt
C=C(C)c1cccc(C(C)(C)NC(=O)NC(c2ccccc2)c2ccc(OC)cc2)c1 (centres undefined),-0.1,13.3,-4.1,-0.8,0.6,45.4*,13.0
C[C@@H](NC(=O)c1[nH]cnc1C(=O)Nc1ccccc1F)c1ccccc1,-27.7,nt,nt,nt,nt,42.3*,26.3
CCOC(=O)C1=C(c2ccccc2)NC(N)=NC1c1ccc(OCc2ccc(C(=O)OC)cc2)cc1 (centres undefined),1.1,42.6,-0.6,4.0,3.2,34.6*,22.6
CCN1C(=O)/C(=C2\SC(=S)N(c3c(C)n(C)n(-c4ccccc4)c3=O)C2=O)c2ccccc21,21.9,36.6,6.8,13.8,19.6,27.3,nt
FC(F)Sc1ccc(NC(=S)NC2CCCCC2)cc1,6.6,-11.2,1.8,0.9,-4.8,56.6*,4.0
COc1ccc(OC)c(/C=C/c2ccc3cccc(O)c3n2)c1,23.4,nt,-7.1,18.0,37.7,48.4*,59.1*
CS(=O)(=O)N1CCN(c2ccc(NC(=O)C(c3ccccc3)c3ccccc3)cc2)CC1,-4.0,-4.3,1.5,8.9,-2.7,2.5,nt
O=[N+]([O-])c1cc2oc3c(c2c(C=NCc2ccccc2)c1O)CCCC3,7.7,46.3,3.1,-35.8,-16.3,43.8*,59.4*
Cc1cccc(C)c1NC(=O)c1cc(S(=O)(=O)N2CCC3(CC2)OCCO3)ccc1F,-6.2,nt,nt,nt,nt,6.6,nt
CC(=O)c1ccccc1OCC(O)CN1CCN(CCN2C(=O)c3cccc4cccc(c34)C2=O)CC1 (centres undefined),13.3,6.0,7.1,20.8,-3.1,-16.3,nt
N=C1SCC(=O)N1c1ncc(Cc2ccc(F)cc2)s1,-6.4,nt,-5.0,13.8,4.4,50.8*,67.8*
COc1ccc(/C=C2\CC/C(=C\c3ccc(OC)c(OC)c3)C2=O)cc1OC,13.4,15.0,-4.0,6.4,10.8,-4.6,nt
CC(Oc1ccccc1)C(=O)N1CCC2(CC1)Oc1ccc(F)cc1C(=O)C21CC(c2ccc(Cl)cc2)=NO1 (centres undefined),9.1,7.5,2.2,-1.4,-50.4,2.8,nt
CC(=O)N/C(=C\c1ccccc1)C(=O)OCc1cccc(S(=O)(=O)N(C)C)c1,-11.2,5.9,nt,-8.7,nt,3.2,nt
CCC(C)NC(=O)c1cc(Cl)c(NC(=O)C2=C(C)OCCS2)cc1OC (centres undefined),25.6,2.0,-1.1,3.8,7.8,2.1,nt
COc1ccc(C(=O)/C=C/Sc2nc3ccccc3o2)cc1,36.4,61.8*,3.1,26.8,1.1,45.5*,44.6*
COc1ccc(NC(=O)[C@@H]2O[C@H](CO)[C@H](O)[C@H](O)[C@H]2O)cc1F,-5.0,nt,nt,nt,nt,0.3,nt
CC(C)NC(=O)N(C)C[C@@H]1Oc2c(NC(=O)C3CCOCC3)cccc2C(=O)N([C@@H](C)CO)C[C@H]1C,-2.8,9.8,-1.0,-2.3,-5.5,3.1,nt
COc1cccc(OC)c1C(=O)Nc1ccc2nc(C)c(C)nc2c1,-12.6,3.4,-0.1,-0.2,-2.4,65.2*,-1.8
CCOc1ccc(N(CC(=O)NCc2ccc(F)cc2)C(=O)c2ccco2)cc1,5.4,-3.5,-3.2,5.5,15.5,4.7,nt
N#Cc1c(SCC(N)=O)nsc1SCc1ccccc1Cl,-8.1,18.4,-3.9,3.4,1.0,82.7*,0.3
COc1ccc(CNC(=O)N2CCN(S(=O)(=O)c3ccccc3)CC2)cc1,10.4,7.5,0.0,1.5,6.0,-0.9,nt
O=C(c1ccc2nsnc2c1)N1CCN(c2ccc([N+](=O)[O-])cc2)CC1,7.6,8.9,-1.7,-5.3,-23.5,0.7,nt
